Blank lines part the entries; values can stand above or below the compound they belong to. The source made the active and inactive calls. No cut-off for these calls is given here.
How the values were obtained:
[1] = Antiproliferative activity against human MDA-MB-231 cells after 72 hrs by MTT assay; format: functional, cell-based; settings: MDA-MB-231, 72 h
[2] = Antiproliferative activity against human HCT116 cells after 72 hrs by MTT assay; format: functional, cell-based; settings: HCT-116, 72 h
Procedure, shortened: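 MTT viability after 72 h exposure. Cells seeded at 2500/well and left 24 h before compound addition; DMSO at 0.5% v/v final. MTT added in FBS-free medium for 3 h at 37 °C, formazan dissolved in DMSO, absorbance read at 570 nm. IC50 from a sigmoidal fit of % viability vs log concentration; triplicates on separate occasions using two different stock solutions.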

[3] = Antiproliferative activity against human PC3 cells after 72 hrs by MTT assay; format: functional, cell-based; settings: PC-3, 72 h
[4] = Antiproliferative activity against human MCF7 cells after 72 hrs by MTT assay; format: functional, cell-based; settings: MCF7, 72 h
[5] = Antiproliferative activity against human HCT116 cells after 48 hrs by CellTiter-Glo assay; format: functional, cell-based; settings: HCT-116, 48 h
[6] = Antiproliferative activity against human PC3 cells after 48 hrs by CellTiter-Glo assay; format: functional, cell-based; settings: PC-3, 48 h
[7] = Antiproliferative activity against human MCF7 cells after 48 hrs by CellTiter-Glo assay; format: functional, cell-based; settings: MCF7, 48 h
[8] = Antiproliferative activity against human HL60 cells; format: functional, cell-based; settings: HL-60
[9] = cells; format: functional, cell-based; settings: Homo sapiens, HEL 92.1.7, 36 h
[10] = Antiproliferative activity against human Jurkat cells; format: functional, cell-based
[11] = Antiproliferative activity against HEL 92.1.7 cells harboring JAK2 V617F mutant after 48 hrs by CellTiter-Glo assay; format: functional, cell-based; settings: Homo sapiens, HEL 92.1.7, 48 h
[12] = Antiproliferative activity against human Jurkat cells after 48 hrs by CellTiter-Glo assay; format: functional, cell-based
[13] = Antiproliferative activity against human KMS-12-BM cells after 48 hrs by CellTiter-Glo assay; format: functional, cell-based
[14] = Antiproliferative activity against human OPM2 cells after 48 hrs by CellTiter-Glo assay; format: functional, cell-based; settings: OPM-2, 48 h
Procedure, shortened: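 OPM2 grown in RPMI 1640 with 10% FBS and penicillin/streptomycin at 37 °C, 5% CO2. Treated at 25,000 cells/well in triplicate for 48 h. Viability read by CellTiter-Glo luminescence. IC50 taken from a sigmoidal fit of % viability vs log concentration.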

[15] = Antiproliferative activity against human KG1 cells after 48 hrs by CellTiter-Glo assay; format: functional, cell-based; settings: KG-1, 48 h
[16] = Antiproliferative activity against human MOLM14 cells harboring FLT3-ITD mutant after 48 hrs by CellTiter-Glo assay; format: functional, cell-based; settings: MOLM-14, 48 h
[17] = Antiproliferative activity against human NKYS cells after 48 hrs by CellTiter-Glo assay; format: functional, cell-based
[18] = Antiproliferative activity against human KHYG cells after 48 hrs by CellTiter-Glo assay; format: functional, cell-based
[19] = Antiproliferative activity against mouse TAMH cells after 24 hrs by CellTiter-Glo assay; format: ADME, cell-based
[20] = biological target: T1, Tyrosine-protein kinase JAK2 (Homo sapiens, UniProt O60674); assay: Inhibition of JAK2 in IL-6-stimulated human KMS-12-BM cells assessed as suppression of STAT3 phosphorylation at TY705 residue at 2 uM pretreated for 3 hrs followed by IL-6 stimulation by immunoblot method
Procedure, shortened: (§1)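 KMS-12-BM or MOLM-14 cells pretreated with compound for 3 h, then stimulated with IL-6 (10 ng/mL) for 15 min. Lysates immunoblotted for p-STAT3 (Y705) and re-probed for total STAT3. Reference JAK2 inhibitor used at 2 μM in KMS-12-BM and 0.1 μM in MOLM-14.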

[21] = biological target: T1, Tyrosine-protein kinase JAK2; assay: Inhibition of JAK2 in IL-6-stimulated human MOLM14 cells assessed as suppression of STAT3 phosphorylation at TY705 residue at 0.1 uM pretreated for 3 hrs followed by IL-6 stimulation by immunoblot method; format: cell-based; settings: MOLM-14; procedure, shortened: as §1
[22] = tested on: Tyrosine-protein kinase JAK2 (Homo sapiens), O60674 [V617F]; assay: Induction of JAK2 V617F mutant phosphorylation at Y1007/8 residues in HEL 92.1.7 cells after 1 hr by immunoblot method; format: cell-based
Procedure, shortened: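 HEL92.1.7 cells seeded at 5x10^5/mL and treated 1 h at 0, 0.1, 0.5 and 1 μM. Lysed in RIPA with phosphatase/protease inhibitors, run on 10% SDS-PAGE and blotted to PVDF. Probed for acetyl-tubulin, acetyl-H3 (Lys9/Lys14), p-JAK2 (Y1007/1008) and p-STAT5 (Tyr694); membranes re-probed for tubulin, H3, JAK2 and STAT5. Quantified by densitometry.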

[23] = tested on: MOLM-14; assay: Induction of apoptosis in human MOLM14 cells assessed as live cells at 1 uM after 48 hrs by Annexin-V FITC/propidium iodide staining based flow cytometry (reference value: 94 to 94.1%); format: functional
Procedure, shortened: (§2)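 MOLM-14 cells treated 48 h at the stated concentrations; doxorubicin as positive control. Stained with Annexin V-FITC and propidium iodide and analysed by flow cytometry (at least 10,000 events). Gated quadrants: Annexin V−/PI− viable, Annexin V+/PI− early apoptotic, Annexin V+/PI+ late apoptotic.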

[24] = tested on: MOLM-14; assay: Induction of apoptosis in human MOLM14 cells assessed as early apoptotic cells at 1 uM after 48 hrs by Annexin-V FITC/propidium iodide staining based flow cytometry (reference value: 3.6 to 3.7%); format: functional; procedure, shortened: as §2
[25] = tested on: MOLM-14; assay: Induction of apoptosis in human MOLM14 cells assessed as late apoptotic cells at 1 uM after 48 hrs by Annexin-V FITC/propidium iodide staining based flow cytometry (reference value: 2.1 to 2.2%); format: functional; procedure, shortened: as §2
[26] = tested on: MOLM-14; assay: Induction of apoptosis in human MOLM14 cells assessed as necrotic cells at 1 uM after 48 hrs by Annexin-V FITC/propidium iodide staining based flow cytometry (reference value: 0.1%); format: functional; procedure, shortened: as §2

T1 sequence (O60674 whole entry): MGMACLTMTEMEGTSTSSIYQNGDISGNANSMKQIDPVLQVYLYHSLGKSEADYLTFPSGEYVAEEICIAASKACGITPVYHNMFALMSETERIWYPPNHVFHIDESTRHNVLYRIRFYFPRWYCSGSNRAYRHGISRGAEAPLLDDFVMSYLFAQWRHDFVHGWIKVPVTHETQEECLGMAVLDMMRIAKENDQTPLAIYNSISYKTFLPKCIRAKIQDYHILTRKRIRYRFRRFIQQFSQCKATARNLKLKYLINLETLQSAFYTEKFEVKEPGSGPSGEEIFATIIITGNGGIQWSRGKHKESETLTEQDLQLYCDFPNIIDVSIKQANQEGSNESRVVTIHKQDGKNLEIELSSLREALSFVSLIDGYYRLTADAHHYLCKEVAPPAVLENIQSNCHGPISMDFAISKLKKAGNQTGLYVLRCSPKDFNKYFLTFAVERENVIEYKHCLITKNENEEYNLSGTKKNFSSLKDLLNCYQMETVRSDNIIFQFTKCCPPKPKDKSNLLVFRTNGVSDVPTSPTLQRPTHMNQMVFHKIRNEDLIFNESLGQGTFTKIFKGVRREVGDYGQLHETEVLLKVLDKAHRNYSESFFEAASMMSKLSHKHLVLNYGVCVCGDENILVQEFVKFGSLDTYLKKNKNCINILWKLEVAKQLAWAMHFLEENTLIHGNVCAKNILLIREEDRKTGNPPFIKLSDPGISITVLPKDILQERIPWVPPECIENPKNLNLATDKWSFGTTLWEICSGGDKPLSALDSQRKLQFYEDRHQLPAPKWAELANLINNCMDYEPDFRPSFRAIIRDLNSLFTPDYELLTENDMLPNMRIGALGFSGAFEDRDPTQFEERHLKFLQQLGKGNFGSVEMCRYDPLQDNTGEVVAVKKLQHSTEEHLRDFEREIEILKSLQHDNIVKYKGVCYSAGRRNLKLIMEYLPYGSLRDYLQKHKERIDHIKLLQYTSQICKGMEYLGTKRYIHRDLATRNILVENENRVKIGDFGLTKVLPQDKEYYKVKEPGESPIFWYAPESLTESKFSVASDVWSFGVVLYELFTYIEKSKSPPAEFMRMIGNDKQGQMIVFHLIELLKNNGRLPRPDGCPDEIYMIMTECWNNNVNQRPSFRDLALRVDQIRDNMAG
Chain of Tyrosine-protein kinase JAK2 (Homo sapiens), O60674 [V617F] (O60674 whole entry V617F): as the sequence (O60674 whole entry) above, with V617F counted along it

IC50 [9]: 1.17 µM
inhibition [20]: Active
inhibition [21]: Active
Activity [22]: Active
Structure (SMILES): C1=N/C2=N/c3ccc(OCCN4CCCC4)c(c3)COC/C=C/COCc3cccc(c3)C(=C1)N2 [PACRITINIB]
IC50 [1]: 2.43 µM
IC50 [2]: 0.88 µM
IC50 [3]: 2.41 µM
IC50 [4]: 0.29 µM
IC50 [5]: 1.69 µM
IC50 [6]: 0.77 µM
IC50 [7]: 0.85 µM
IC50 [8]: 1.78 µM
IC50 [10]: 1.09 µM
IC50 [11]: 1.73 µM
IC50 [12]: 0.839 µM
IC50 [13]: 0.75 µM
IC50 [14]: 1.21 µM
IC50 [15]: 1.48 µM
IC50 [16]: 0.079 µM
IC50 [17]: 1.6 µM
IC50 [18]: 1.24 µM
IC50 [19]: 3.68 µM

Structure (SMILES): COc1cccc2c1C(=O)c1c(O)c3c(c(O)c1C2=O)C[C@@](O)(C(=O)CO)C[C@@H]3O[C@H]1C[C@H](N)[C@H](O)[C@H](C)O1 [DOXORUBICIN]
Activity [23]: 0.8%
Activity [24]: 38.8%
Activity [25]: 59.9%
Activity [26]: 0.4%
